The test system of data set [1] is early liver stage parasites. Particulars: cited from earlier work.
The target in data set [2] is T1, PfAtg8-PfAtg3 interaction (Plasmodium falciparum, UniProt Q8IJK2, C119S/C122S/C32I).
T1 sequence (Q8IJK2 1-124 C32I/C119S/C122S): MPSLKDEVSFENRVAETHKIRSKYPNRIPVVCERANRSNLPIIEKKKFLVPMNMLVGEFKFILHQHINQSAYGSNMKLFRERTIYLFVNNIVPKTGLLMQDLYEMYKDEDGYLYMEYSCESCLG
T1 sequence (C0H519 1-313 partner): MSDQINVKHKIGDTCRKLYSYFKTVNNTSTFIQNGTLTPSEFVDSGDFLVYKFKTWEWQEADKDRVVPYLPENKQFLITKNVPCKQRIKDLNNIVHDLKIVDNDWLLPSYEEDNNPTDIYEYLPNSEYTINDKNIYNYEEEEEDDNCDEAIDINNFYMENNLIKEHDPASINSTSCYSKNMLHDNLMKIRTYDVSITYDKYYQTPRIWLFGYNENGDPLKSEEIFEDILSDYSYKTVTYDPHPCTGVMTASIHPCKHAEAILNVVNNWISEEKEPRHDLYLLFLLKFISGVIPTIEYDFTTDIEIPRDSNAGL
The data set can be described thus: MMV SPR competition assay. The class given is binding, P. falciparum. Particulars: read-out: inhibition of the PfAtg8-PfAtg3 interaction in primary SPR screen. Put shortly: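 MBP-PfAtg3 immobilized on a CM5 chip, with MBP on the reference flowcell. Test compound (final 5 μM) or DMSO was mixed with 300 nM His6-PfAtg8CM in PBS pH 7.4 with 0.01% P20, final DMSO 3%, and injected. Binding read as SPR response versus DMSO control. Surface regenerated with 2 M MgCl2 between injections.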

Data set [3] deals with P. falciparum 3D7-GFP liver stage. Briefly: In vitro infection of human hepatocytes. The class given is cell-based. Conditions: for decrease in proportion of hepatocytes infected with P. falciparum 3D7-GFP (GFP+/PI−): 72 h post infection.
The test system of data set [4] is Plasmodium yoelii liver stage cultures. Conditions: screening concentration 10 μM; ref PubChem AID: 602118 and 602156, 18, 19; cited from earlier work.
Data set [5] deals with P. falciparum 3D7. The data set can be described thus: SYBR green I growth inhibition assay, blood stage. The class given is cell-based. Conditions: Plasmodium falciparum, 3D7, read-out: IC50 in a third experiment.
For data set [6], the system named is PfAtg8. The data set can be described thus: Immunoblot analysis of PfAtg8 in P. falciparum blood stage. The class given is cell-based. Particulars: for delipidation of PfAtg8 (immunoblot): 6 hours. For orientation: Immunoblotting shows a protein as a band on a membrane.
Data set [7] deals with human cell lines. Conditions: ref PubChem AID: 660872, 685525, and 449705; cited from earlier work.
Data set [8] concerns the target T2, PfAtg8^CM (Plasmodium falciparum, UniProt Q8IJK2, C119S/C122S/C32I).
T2 sequence (Q8IJK2 1-124 C32I/C119S/C122S): T1 sequence (Q8IJK2 1-124 C32I/C119S/C122S)
The data set can be described thus: Direct binding of 1 to immobilized PfAtg8^CM by SPR. More on the design: species or system P. falciparum. The gist of the method: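 SPR direct binding: His12-PfAtg8CM captured on a nickel-preconditioned NTA chip to 3000 RU. Two-fold dilution series of test compound (top 75 μM) injected at 40 μL/min in PBS pH 7.4 with 0.01% P20 and 3% DMSO. Double referencing with interspersed blanks; DMSO calibration curve; binding constants fitted.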

Data set [9] concerns HC-04 cells. Briefly: Viability of HC-04 cells. The class given is cell-based, human. Particulars: 30 μM.
In data set [10] the test system is P. falciparum blood stage. The data set can be described thus: Parasite morphology in blood smears. The class given is cell-based. Particulars: treatment concentration and duration used in the study (50 μM, 5 h). Put shortly: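 Asynchronous FCR3 blood-stage culture (25% parasitemia; 37 °C, 2% hematocrit, RPMI with 10% human serum, 3% CO2/5% O2) washed in serum-free starvation medium. Resuspended in complete medium with 50 μM test compound or DMSO, or in starvation medium with DMSO, for 5 h. Morphology viewed by light microscopy at 100× at harvest.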

In data set [11] the target is T3, PfAtg3 (Plasmodium falciparum, UniProt C0H519).
T3 sequence (C0H519 1-313): T1 sequence (C0H519 1-313 partner)
Briefly: Direct binding of protein to immobilized 8 by SPR. More on the design: species or system P. falciparum. Conditions: data not shown. The gist of the method:
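Test compound captured on a neutravidin-coated SPR flowcell (130 RUs), with a control ligand on the reference flowcell (150 RUs). His6-PfAtg3 injected in duplicate in 10 mM HEPES pH 7.5, 150 mM NaCl, 0.05% P20. Regeneration after each cycle with 20 mM HEPES pH 7.4, 1% w/v SDS.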

Consider eight molecules from article PMC4059259 (Journal of Medicinal Chemistry, 2014).

Entries after “also recorded” stand apart in the source; their conditions may differ.

One may read the inhibition as the change of the read-out against control, counted positive when it falls. One may read the IC50 as the concentration needed to halve the response being measured.

Regarding `Cn1cnc(N)c2ncnc1-2` [3-methyladenine], the “effect on conversion of parasite into trophozoite form” value in [1] was “delay conversion of the parasite into its trophozoite form”.

Take `Cc1ccc(-c2cc3c(SCC(=O)Nc4cc(C(F)(F)F)ccc4Cl)nccn3n2)cc1` [Compound 4, N-[2-chloro-5-(trifluoromethyl)phenyl]-2-[2-(4-methylphenyl)pyrazolo[1,5-a]pyrazin-4-yl]sulfanylacetamide]: in data set [2], the inhibition at 5 µM is at least 25%.

`CSc1ccccc1C(=O)Nc1nc(-c2ccccn2)cs1` [Compound 2, 2-methylsulfanyl-N-(4-pyridin-2-yl-1,3-thiazol-2-yl)benzamide]: in [2], the inhibition at 5 µM was at least 25%.

`O=C(Nc1nc(-c2ccccn2)cs1)c1ccccc1Br` [Compound 3, 2-bromo-N-(4-pyridin-2-yl-1,3-thiazol-2-yl)benzamide]: the inhibition at 5 µM in data set [2] was at least 25%.

As to `CN(C)c1ccc(N2C(N)=NC(N)=NC2(C)C)cc1` [Compound 5, 1-[4-(dimethylamino)phenyl]-6,6-dimethyl-1,3,5-triazine-2,4-diamine], the inhibition at 5 µM in data set [2] was at least 25%.

As to `Cc1ccc(Nc2nc(-c3ccccn3)cs2)cc1` [Compound 1, N-(4-methylphenyl)-4-pyridin-2-yl-1,3-thiazol-2-amine], the “intensity of GFP fluorescence in infected hepatocytes” value in data set [3] (3 μM and 30 μM) is listed as “dose-dependent reduction”. For the same molecule, the “decrease in proportion of hepatocytes infected with P. falciparum 3D7-GFP (GFP+/PI−)” value in data set [3] (3 μM) is “but not with 3 μM”; in data set [3] (30 μM), about 50%. For the same molecule, the “inhibition of P. yoelii liver stage” value in data set [4] is recorded as at most 50%. In data set [5], the IC50 is 3.3 µM. The results for the “delipidation of PfAtg8 (immunoblot)” value in [6] (12.5 μM) and in data set [6] (25 μM) were “dose-dependent increase in delipidation of PfAtg8” and “unlipidated PfAtg8 is the predominant species”, respectively. For the same molecule, the “PfAtg8 protein levels (immunoblot)” value in [6] (50 μM (cytocidal, high levels), 5 h, FCR3) is given as “drastic increase in PfAtg8 protein levels”. The “reported cytotoxicity in human cell lines” value in data set [7] is recorded as “much lower than that of compounds 2 or 3”. Besides, the “direct binding to PfAtg8^CM (SPR response)” value in data set [8] was “dose-dependent increase in SPR response; also recorded: directly binds to PfAtg8”. Moreover, the inhibition at 5 µM in data set [2] is at least 25%. In data set [9], the “cell death in HC-04 cells” value is “did not observe cell death”. Further, the parasite morphology entry in data set [10] was “parasite morphology appeared normal”.

For `O=C(CCCC[C@H]1SC[C@H]2NC(=O)N[C@H]21)NCCCCCC(=O)NNCc1ccc(C(=O)Nc2nc(-c3ccccn3)cs2)cc1` [Compound 8, 4-[[2-[6-[5-[(3aR,4R,6aS)-2-Oxo-1,3,3a,4,6,6a-hexahydrothieno[3,4-d]imidazol-4-yl]pentanoylamino]hexanoyl]hydrazinyl]methyl]-N-(4-pyridin-2-yl-1,3-thiazol-2-yl)benzamide], the “binding of recombinant PfAtg3 to immobilized 8” value in data set [11] is “did not bind”.

As to `Brc1ccc(Nc2nc3ccccc3nc2Nc2ccc(Br)cc2)cc1` [Compound 6, 2-N,3-N-bis(4-bromophenyl)quinoxaline-2,3-diamine], in [2], the inhibition at 5 µM is at least 25%.
